This is a sample that favours compounds with a hit; in the whole collection about 2.3% have one here.
Autophagy mod: autophagy modulation, high-content screen | MEF GFP-LC3 puncta imaging; test concentration mostly 10 µM | calls only at 10 µM (by protocol) | 190,000 compounds, 0.98% hits;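 active = percentage of spot-positive cells more than 3 SD above its plate mean, without a fluorescence outlier flag or 80% toxicity; inconclusive = no clear call, values can overlap the other calls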;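 also: spot-positive cell cutoff set from DMSO-treated cells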
Dynein cargo inh: dynein cargo transport inhibition; 220,000 compounds, 0.47% hits; AID 1381; z-score, hits read low; 3617.4 mouse cells, GR-EGFP nuclear translocation imaging; test concentration mostly 20 µM; stimulated with dexamethasone, 1 µM; hits give low values;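 active = plate z-score of nuclear minus cytoplasmic receptor signal below a set negative limit, without overly bright fluorescence or cell loss, cut at about -3.5 in these data, passing the limit was not always enough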;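 also: z-score of nuclear minus cytoplasmic ring GR-EGFP intensity difference per well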
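medium = tetracycline-free induction medium containing charcoal-stripped FBS | probe or stimulus = dexamethasone, 1.0 µM final | timing = 48 h induction, then 1 h compound, then 30 min agonist, 37 °C | detection = automated 10x imaging of fixed Hoechst-stained cells | read-out basis = nuclear versus cytoplasmic GR-EGFP signal, averaged per well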
bCat nuc transl: beta-catenin nuclear translocation modulation | HeLa beta-catenin nuclear translocation, immunofluorescence imaging | nuclear translocation activity, % at 5 µM | 190,000 compounds, 0.3% hits | AID 1665;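 active = nuclear translocation activity above 50% at 5 µM, with a well cell count of 50 or more; inconclusive = wells under 50 cells across six images, flagged as toxic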;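 also: per-cell ratio of nuclear to cytoplasmic median beta-catenin stain intensity; plate controls were DMSO negative control for no effect and GSK-3 inhibitor IX positive control for full effect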
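Test system: human HeLa cells, endogenous beta-catenin. Times: 24 h compound exposure, 37°C. Measured by: beta-catenin immunofluorescence imaging with DAPI.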
MT stabilizer: stabilizes microtubules in HeLa cells; 200,000 compounds, 0.83% hits; HeLa tubulin immunostaining HCS, 24 h; share of cells brighter than vehicle mean+2SD; AID 2205; % tubulin-high responders, % at 10 µM;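 active = plate Z-score above 3 for both tubulin-high and condensed-nucleus cell shares, with cell loss under 80%, at 10 µM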;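 also: anti alpha tubulin signal scored within the nucleus-defined area of each cell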
Ins promoter up: MIN6 insulin promoter up-regulation; MIN6 insulin promoter-GFP reporter, high-content imaging; hits give high values; z-score at 5 µM; 190,000 compounds, 0.3% hits;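 active = z-score above 3 at 5 µM with at least 500 cells counted in the well; inconclusive = wells under 500 cells, flagged as cytotoxic or low count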
The depositor's hits bear a star; i = inactive; ? = inconclusive; · = no result shown; + = active, no number.

SMILES | Autophagy mod | Dynein cargo inh | bCat nuc transl | MT stabilizer | Ins promoter up
COc1ccc(C2C(CC(=O)O)=C(O)C(=O)N2c2ccccc2)cc1 (centres undefined) | i | -1.2 | -2 | 3 | 0.88
Cc1ccc(S(=O)(=O)Nc2ccc(O)c3ncccc23)cc1 | i | -0.75 | 58* | 10 | -1.4
O=C(Cc1ccc(Cl)cc1Cl)NCC1(N2CCOCC2)CCCCC1 | i | -1 | -2 | 5 | -0.05
Cc1ccc(S(=O)(=O)N2CCSC2=Nc2ccccc2)cc1 | · | 0.1 | 2 | · | 1.3
O=C(O)/C=C/C(=O)Nc1ccc(S(=O)(=O)N2CCCC2)cc1 | i | 0.44 | -2 | 5 | -0.14
CCc1cc2ccc(C)cc2nc1SCC(=O)Nc1cc(C)on1 | i | -0.31 | 0 | 3 | -0.37
O=C(/C=C/NNC(=O)c1ccccc1)c1ccc([N+](=O)[O-])cc1 | i | -0.36 | 1 | 2 | ·
O=C(Nc1ccc(Cl)cn1)c1cccc(F)c1 | i | 0.021 | 100* | 39* | 0.16
COc1ccc(-c2[nH]ncc2CN(C)CCN2CCOCC2)cc1F | i | 1.3 | 3 | 4 | -0.24
COCc1cc(/C=N\NC(=O)c2ccc(Cl)cc2)ccc1OC | i | -0.06 | 1 | 2 | 0.04
O=C1Nc2ccc(Br)cc2C1(O)Cc1ccccn1 (centres undefined) | i | -0.043 | 2 | 2 | 0.21
CCOC(=O)C(=Cc1ccc(Br)cc1)C(=O)OCC | · | -2.4 | 0 | · | -1.3
COc1ccc(S(=O)(=O)Nc2cc3c4c(oc3c3ccccc23)CCCC4=O)cc1 | i | -0.37 | -1 | 25* | 0.67
CCN(CC)CC(=O)c1c(N)n(Cc2ccccc2)c(=O)n(C)c1=O | i | -0.53 | -1 | 3 | 0.54
Cc1ccnc2nc(C(=O)Nc3ccc(S(=O)(=O)N4CCCC4)cc3)nn12 | · | 0.042 | 0 | · | 0.34
CCCCN(CC)S(=O)(=O)c1ccc(C(=O)N(CCCN(C)C)c2nc3cc(C)cc(C)c3s2)cc1 | + | 2.9 | -5 | 33 | -3.8
COc1cccc(-c2nc(Oc3cc(C)cc(C)c3)c3ccccc3n2)c1O | + | 0.23 | 0 | 6 | 0.1
COc1ccc(-c2nc(SCC(=O)Nc3nccs3)c(-c3ccc(Cl)cc3)[nH]2)cc1 | i | -0.42 | 0 | 15* | -0.64
CCCCCc1cc(O)c2c(C)cc(=O)oc2c1 | i | -0.41 | 2 | 4 | -1.8
O=C(COc1ccc(-n2ccnc2)cc1)Nc1cccc(Cl)c1 | i | -0.8 | 2 | 2 | 0.4
Cc1[nH]c2ccccc2c1/C=N/Nc1ccc(F)cc1F | i | 0.43 | 0 | 4 | -0.28
Cc1ccc(NC2=CC(=O)CC(c3ccc(Cl)cc3)C2)cc1 (centres undefined) | i | 0.24 | 0 | 4 | -0.41
Cc1cc(C)cc(Nc2nc(-c3ccc(S(=O)(=O)N4CCCC4)cc3)cs2)c1 | i | 2.5 | 0 | 19* | -0.44
O=C(/C=C/c1ccco1)NC(=S)Nc1ccc(N2CCCC2)cc1 | i | 0.04 | -4 | 13* | -0.06
O=c1oc2ccccc2c(Nc2ccccc2O)c1[N+](=O)[O-] | i | -0.11 | 1 | 3 | ·
SMILES | Autophagy mod | Dynein cargo inh | bCat nuc transl | MT stabilizer | Ins promoter up
COc1ccc2oc(=O)c(C(=O)Nc3ccccc3O)cc2c1 | · | 0.78 | 0 | · | ·
O=[N+]([O-])c1cccc(-c2ccc(/C=N/Nc3nc(N4CCCCC4)nc(N4CCCCC4)n3)o2)c1 | i | 1.2 | -2 | 3 | 0.93
O=S(=O)(c1ccccc1)N1CCC(O)(CSc2ccc(F)cc2)CC1 | i | 0.49 | 0 | 5 | 0.01
COc1ccc(/C=N/n2cncn2)cc1Cn1cc([N+](=O)[O-])cn1 | · | 0.11 | -1 | · | -0.3
COc1cc(CNc2ccc(N3CCCC3)cc2)cc(Cl)c1OC | i | 1.2 | 3 | 16* | 0.36
COCCNC(=O)Cc1ccc(F)cc1 | i | -0.86 | -2 | 7 | 3*
CCn1c2ccccc2c2cc(/C=N/n3cnnc3)ccc21 | + | -0.13 | 2 | 11 | 0.45
COc1ccc(CCNC(=O)CN2CCN(c3cccc(Cl)c3)CC2)cc1OC | i | -0.47 | 0 | 1 | -0.82
Cc1cc(C)c(S(=O)(=O)N2CCOC2CNC(=O)C(=O)NCCCn2ccnc2)c(C)c1 (centres undefined) | · | -0.23 | 0 | · | 0.02
O=C1CC(c2ccccc2)CC2=C1C=Nc1ccccc1N2 (centres undefined) | i | -1.5 | 4 | 21* | -0.24
CC(C)NC(=O)N1CCN(c2ccncc2S(=O)(=O)N2CCOCC2)CC1 | i | -0.3 | -4 | 2 | 5.8*
Cc1ccc2[nH]c(-c3ccccc3)c(CN(C)C)c(=O)c2c1 | i | -0.39 | -1 | 3 | 4.2*
N=C1C(c2nc3ccccc3s2)=C(O)CN1Cc1ccco1 | + | -0.93 | -2 | 3 | 0.55
CC12CN3CCN(CC(C3)/C1=N\NC(=O)Nc1cccc(Cl)c1)C2 | i | 0.19 | 2 | 4 | 0.4
O=C(N1CCN(c2ccccn2)CC1)N1c2ccccc2Sc2ccccc21 | i | 0.83 | 4 | 31* | -0.43
C=CCN(Cc1nc(-c2cc(OC)ccc2OC)oc1C)C1CCS(=O)(=O)C1 (centres undefined) | i | -0.62 | 0 | 2 | 0.01
COC(=O)c1cc(=O)n(Cc2cccs2)c(=Nc2ccc(F)cc2)s1 | i | -1.6 | -2 | 5 | 0.25
Cc1c(Br)cc(C(=O)OC2CCN(C)CC2)c(C)c1C | + | 2.1 | 2 | 3 | -1.5
Cc1ccc(NC(=O)/C=C/c2ccc([N+](=O)[O-])s2)cc1 | i | -0.043 | 4 | 5 | 17*
COc1ccccc1N/C=C/c1onc(C)c1[N+](=O)[O-] | + | -0.017 | 5 | 2 | ·
O=C(Nc1nnc(-c2ccc(Cl)cc2)o1)Nc1ccccc1F | · | 1.6 | 0 | · | -0.34
CC(C)Oc1ccccc1C1CC(=O)Nc2cc3c(cc21)OCCO3 (centres undefined) | i | -0.28 | 5 | 10 | -4.2
CC(=O)c1ccc(NC(=O)Nc2ccc3c(c2)nc(C)n3C)cc1 | + | -0.67 | 1 | 3 | 0.36
Cc1cccc(Cn2c(C)nc3c(N)c(C)c(C)cc32)c1 | i | -0.051 | 2 | 4 | -0.18
COc1ccc2[nH]cc(CCNS(=O)(=O)c3ccc(NC(C)=O)cc3)c2c1 | + | 1.1 | -2 | 3 | 0.15
COc1ccc(C(=S)N2CCN(c3cccc(Cl)c3)CC2)c(OC)c1 | i | -0.38 | 107* | 18* | -0.53
Cc1c(N=C2N=C(NC(=O)Nc3ccc(Cl)cc3)c3ccccc32)c(=O)n(-c2ccccc2)n1C | + | 2.5 | 0 | 5 | 0.04

Bioassay records (PubChem BioAssay)
